The target in data set [1] is Hypoxia-inducible factor 1-alpha (Homo sapiens) (UniProt Q16665). The data set can be described thus: Inhibition of HIF1alpha transcriptional activity in hypoxia-induced human HCCLM3 cells co-transfected with luciferase reporter plasmid containing five copies of HREs and pRL-SV40 plasmid encoding Renilla luciferase at 10 uM incubated with compound under normoxia for 1 hr followed by hypoxia induction and measured after 24 hrs by HRE-dependent dual luciferase reporter gene assay relative to control. Put shortly: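 LM3 cells co-transfected with firefly luciferase reporter carrying five HRE copies plus pRL-SV40 Renilla plasmid; after transfection treated and kept under hypoxia; firefly luminescence normalized to Renilla. Single-point inhibition rate at 10 μM; IC50 for selected compounds.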

Data set [2] can be described thus: Cytotoxicity against human HCCLM3 cells assessed as reduction in cell viability incubated for 48 hrs by MTT assay. It counts as cell-based. In general terms: Tetrazolium assays rely on reduction of a dye to a coloured formazan, in cell work by metabolically active cells.
A further data set relates to HCCLM3. The data set can be described thus: Inhibition of HIF1alpha accumulation in hypoxia-induced human HCCLM3 cells at 10 uM incubated with compound under normoxia for 1 hr followed by hypoxia induction and measured after 24 hrs by Western blot analysis. Type of data set: functional, cell-based. Put shortly:
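LM3 cells treated at 10 μM under hypoxia; HIF-1α protein by western blot, LW6 as reference.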
Background: In western blotting, separated proteins are transferred to a membrane and probed.

For the next data set, the species on record is Danio rerio. In words: Antiangiogenic activity in […]/EGFP transgenic zebrafish embryo assessed as destruction of subintestinal vessel at 0.5 uM incubated for 24 hrs by confocal microscopic method. Type of data set: functional, organism-based. Put shortly:
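Transgenic zebrafish with GFP-labeled vascular endothelium; embryos selected, […], exposed 24 h to 0.5 or 1 μM (DMSO vehicle, n = 10; apatinib 0.5 μM reference); SIVs imaged by confocal microscopy and counted per field; means ± SD, three independent experiments.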

Active and inactive are the calls of the source. No cut-off for these calls is given here. Where only a bound is given, the exact number is not on record here.

Chain of Hypoxia-inducible factor 1-alpha (Homo sapiens) (Q16665 whole entry, looked up): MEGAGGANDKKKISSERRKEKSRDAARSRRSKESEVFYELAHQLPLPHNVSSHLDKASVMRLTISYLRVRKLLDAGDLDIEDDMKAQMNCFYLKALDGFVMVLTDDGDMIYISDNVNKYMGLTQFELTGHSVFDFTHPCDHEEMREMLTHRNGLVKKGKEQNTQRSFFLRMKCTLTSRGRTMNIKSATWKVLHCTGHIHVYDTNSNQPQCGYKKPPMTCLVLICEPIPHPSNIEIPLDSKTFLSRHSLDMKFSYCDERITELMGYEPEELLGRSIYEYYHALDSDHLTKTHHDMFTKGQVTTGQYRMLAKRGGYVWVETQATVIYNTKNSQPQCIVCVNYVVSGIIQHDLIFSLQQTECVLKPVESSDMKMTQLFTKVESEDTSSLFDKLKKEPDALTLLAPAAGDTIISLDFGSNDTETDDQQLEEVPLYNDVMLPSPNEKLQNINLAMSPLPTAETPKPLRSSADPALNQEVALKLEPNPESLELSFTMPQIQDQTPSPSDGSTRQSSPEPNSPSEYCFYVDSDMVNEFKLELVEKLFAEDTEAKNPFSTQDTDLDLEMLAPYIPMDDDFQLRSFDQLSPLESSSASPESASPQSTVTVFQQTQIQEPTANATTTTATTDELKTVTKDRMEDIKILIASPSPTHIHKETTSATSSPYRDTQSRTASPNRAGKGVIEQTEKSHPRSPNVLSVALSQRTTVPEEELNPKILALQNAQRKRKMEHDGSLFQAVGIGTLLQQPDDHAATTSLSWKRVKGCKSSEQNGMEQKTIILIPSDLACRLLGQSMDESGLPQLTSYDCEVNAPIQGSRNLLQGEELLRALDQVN

As a reminder, the inhibition is how much of the control response was suppressed. For `O=C(NCCc1ccccc1Cl)c1coc(-c2ccccc2)n1`, in data set [1], the inhibition came to 51.4%. What is called CC50 is the concentration at which the toxic effect on the cells reaches its halfway point. Take `O=C(NCCc1ccncc1)c1ccc(-c2ccccc2)cn1`: the inhibition in data set [1] came out at 60.7%. Also, the 50% cytotoxic concentration (CC50) at 48 h in data set [2] was above 50 µM. As to `Cc1nc(C(=O)NCCc2cccc(Cl)c2)cs1`, the inhibition in data set [1] amounted to 1.2%. Still for that read-out and setting: as for `O=C(NCCc1ccncc1)c1ccc(-c2ccccc2)cc1`, the figure is 42%.

In the case of `O=C(NCCc1ccccc1Cl)c1csc(-c2cccnc2)n1`, the inhibition in data set [1] was 21.6%. Consider `Cc1nc(C(=O)NCCc2ccccc2Cl)cs1`, for which, in data set [1], the inhibition turned out to be 42.7%. For the compound `O=C(NCCc1ccncc1)c1csc(-c2ccccc2)n1`, the inhibition in data set [1] came to 48.7%.

In the case of `O=C(NCCc1ccccn1)c1ccc(-c2ccccc2)cn1`, in data set [1], the inhibition is 43.7%. On to `Cc1nc(C(=O)NCCc2cccnc2)cs1`, for which, in data set [1], the inhibition came to 2.4%. Still for that read-out and setting: next, `N#Cc1ccc(-c2ccc(C(=O)NCCc3ccccc3F)nc2)cc1`: 13.1%. As for `O=C(NCCc1ccccc1Cl)c1ccc(-c2ccccc2)cc1`, in data set [1], the inhibition is 77.2%. Further, in data set [2], the CC50 at 48 h was above 50 µM. With `Cc1ccc(C(=O)NCCc2ccncc2)o1`, in data set [1], the inhibition stood at 12.8%. For the compound `O=C(NCCc1ccccc1Cl)c1ccc(-c2ccccc2)nc1`, in data set [1], the inhibition turned out to be 45.1%. `O=C(NCCc1ccncc1)c1csc(-c2ccncc2)n1`: the inhibition in data set [1] came to 19.9%. As to `Cc1ccc(C(=O)NCCc2ccccc2Cl)o1`, the inhibition in data set [1] came to 17.4%. As for `Cc1nc(C(=O)NCCc2ccc(Cl)cc2)cs1`, the inhibition in data set [1] is 0.6%.

As to `O=C(NCCc1ccccc1)c1ccc(-c2ccccc2)cn1`, the inhibition in data set [1] turned out to be 82.2%. The CC50 at 48 h in data set [2] is above 50 µM. Regarding `O=C(NCCc1ccccc1F)c1ccc(-c2ccccc2O)cn1`, in data set [1], the inhibition came to 43.6%. Consider `O=C(NCCc1ccccc1Cl)c1nnc(-c2ccccc2)o1`, for which the inhibition in data set [1] stood at 41.8%. Take `O=C(NCCc1ccccc1F)c1ccc(-c2cn[nH]c2)cn1`: in data set [1], the inhibition stood at 29.5%. Further, in the data set on HCCLM3, the “HIF-1α accumulation inhibition (qualitative)” value (shortened to “HIF-1α accumulation inhibition”) is “Active”.

For `O=C(NCCc1ccncc1)c1noc(-c2ccccc2)n1`, the inhibition in data set [1] was 49.7%. Turning to `O=C(NCCc1ccccc1F)c1ccc(-c2ccncc2)cn1`, the inhibition in data set [1] amounted to 57.5%.

`Cc1ccc(C(=O)NCCc2ccccc2Cl)cc1`: the inhibition in data set [1] turned out to be 45.3%. Consider `N#Cc1ccccc1-c1ccc(C(=O)NCCc2ccccc2F)nc1`, for which the inhibition in data set [1] amounted to 62.7%. In addition, in data set [2], the 50% cytotoxic concentration (CC50) at 48 h was above 50 µM. Turning to `Cc1nc(C(=O)NCCc2ccccn2)cs1`, in data set [1], the inhibition was found to be 5.1%. On to `O=C(NCCc1ccccc1F)c1ccc(-c2ccccc2)cn1`, for which the inhibition in data set [1] stood at 91.4%. In data set [2], the CC50 at 48 h was above 50 µM. For `O=C(NCCc1ccccc1F)c1ccc(-c2ccc(F)cc2)cn1`, the inhibition in data set [1] is 41.2%. Consider `O=C(NCCc1cccc(F)c1)c1ccc(-c2ccccc2)cn1`, for which the inhibition in data set [1] was 58.7%.

Consider `Cc1ccc(CCNC(=O)c2ccc(-c3ccccc3)cn2)cc1`, for which the inhibition in data set [1] was found to be 31.8%. Take `COC(=O)c1ccc(O)c(NC(=O)COc2ccc(C34CC5CC(CC(C5)C3)C4)cc2)c1`: in data set [1], the inhibition worked out at 73.5%. Further, in the data set on HCCLM3, the “HIF-1α accumulation inhibition” value is “Active”. Besides, in data set [2], the cytotoxic concentration (CC50) at 48 h is above 50 µM.

On to `Cc1cccc(C(=O)NCCc2ccccc2Cl)n1`, for which the inhibition in data set [1] worked out at 37.3%.

In the case of `O=C(NCCc1ccccc1F)c1ccc(-c2ccsc2)cn1`, the inhibition in data set [1] worked out at 88.2%. Moreover, the CC50 at 48 h in data set [2] was above 50 µM.

Consider `O=C(NCCc1ccc(F)cc1)c1ccc(-c2ccccc2)cn1`, for which the inhibition in data set [1] turned out to be 46.1%. For `O=C(NCCc1ccc([N+](=O)[O-])cc1)c1ccc(-c2ccccc2)cn1`, the inhibition in data set [1] was 40.2%. As for `O=C(NCCc1ccccc1F)c1ccc(-c2cccs2)cn1`, the inhibition in data set [1] turned out to be 80%. In data set [2], the CC50 at 48 h was above 50 µM. Consider `Cc1cccc(C(=O)NCCc2ccncc2)n1`, for which, in data set [1], the inhibition was determined as 36.4%. On the same count and under the same terms, as for `O=C(NCCc1ccccc1Cl)c1nc(-c2ccccc2)no1`, the figure is 44.1%; as for `COc1ccc(-c2ccc(C(=O)NCCc3ccccc3F)nc2)cc1`, 45.6%. With `Cc1nc(C(=O)NCCc2ccccc2)cs1`, the inhibition in data set [1] was 21.2%. In the data set on HCCLM3, the “HIF-1α accumulation inhibition” value was “Active”. As to `O=C(NCCc1ccccc1F)c1ccc(-c2ccco2)cn1`, the inhibition in data set [1] was determined as 57.2%. For the compound `Nc1ccc(CCNC(=O)c2ccc(-c3ccccc3)cn2)cc1`, the inhibition in data set [1] was found to be 60.2%. Further, in data set [2], the cytotoxic concentration (CC50) at 48 h was above 50 µM. `O=C(NCCc1ccncc1)c1ccc(-c2ccccc2)nc1`: in data set [1], the inhibition amounted to 47.4%. In the case of `O=C(NCCc1ccncc1)c1nnc(-c2ccccc2)o1`, the inhibition in data set [1] was determined as 67.3%. The 50% cytotoxic concentration (CC50) at 48 h in data set [2] is above 50 µM. Consider `Cc1nc(C(=O)NCc2ccccc2)cs1`, for which the inhibition in data set [1] worked out at 3.1%. As to `O=C(NCCc1ccncc1)c1nccc(-c2ccccc2)n1`, the inhibition in data set [1] worked out at 61.5%. In data set [2], the cytotoxic concentration (CC50) at 48 h was above 50 µM. Take `O=C(NCCc1ccccc1Cl)c1ccc(-c2ccccc2)cn1`: in data set [1], the inhibition was 68.4%. Moreover, the CC50 at 48 h in data set [2] was above 50 µM. As to `O=C(NCCc1ccccc1Cl)c1csc(-c2ccccc2)n1`, in data set [1], the inhibition amounted to 54.1%.

Consider `O=C(NCCc1ccncc1)c1coc(-c2ccccc2)n1`, for which, in data set [1], the inhibition came to 38.7%. On the same count and under the same terms, as for `O=C(NCCc1ccc(O)cc1)c1ccc(-c2ccccc2)cn1`, the figure is 36.9%; as for `Cc1nc(C(=O)NCCc2ccncc2)cs1`, 31.3%.

With `O=C(NCCc1ccncc1)c1nc(-c2ccccc2)no1`, the inhibition in data set [1] stood at 36.9%. `Cc1nc(C(=O)NCCCc2ccccc2)cs1`: the inhibition in data set [1] amounted to 6.5%.

In the case of `COc1cccc(-c2ccc(C(=O)NCCc3ccccc3F)nc2)c1`, the inhibition in data set [1] was determined as 53.8%.

On to `Cc1ccc(C(=O)NCCc2ccncc2)cc1`, for which the inhibition in data set [1] is 3.1%. With `O=C(NCCc1ccccc1Cl)c1ncc(-c2ccccc2)o1`, in data set [1], the inhibition came out at 52.3%.

As to `O=C(NCCc1ccncc1)c1ncc(-c2ccccc2)o1`, the inhibition in data set [1] was 53.5%.

For `O=C(NCCc1ccccc1F)c1ccc(-c2ccc(O)cc2)cn1`, the inhibition in data set [1] was 33.2%.

For `O=C(NCCc1ccccc1F)c1ccc(-c2cccc(O)c2)cn1`, in data set [1], the inhibition was 0.3%.

`O=C(NCCc1ccccc1F)c1ccc(-c2cccc(F)c2)cn1`: the inhibition in data set [1] came to 55.3%. Consider `O=C(NCCc1ccccc1Cl)c1noc(-c2ccccc2)n1`, for which the inhibition in data set [1] was 40.5%. On to `O=C(NCCc1ccccc1Cl)c1csc(-c2ccncc2)n1`, for which, in data set [1], the inhibition was found to be 18.4%. Regarding `N#CC1(c2ccc(NC(=O)c3cccnc3NCc3ccncc3)cc2)CCCC1`, the outcome in the data set filed under Danio rerio was Active. With `O=C(NCCc1cccc(Cl)c1)c1ccc(-c2ccccc2)cn1`, in data set [1], the inhibition was found to be 64.6%. Besides, in data set [2], the CC50 at 48 h is above 50 µM. Regarding `O=C(NCCc1ccc(Cl)cc1)c1ccc(-c2ccccc2)cn1`, the inhibition in data set [1] was found to be 58.2%. `O=C(NCCc1ccccc1Cl)c1cc(-c2ccccc2)ncn1`: the inhibition in data set [1] came to 56.7%. Take `O=C(NCCc1ccccc1F)c1ccc(-c2ccccc2F)cn1`: the inhibition in data set [1] was 83.8%. Besides, the CC50 at 48 h in data set [2] was above 50 µM. In the case of `O=C(NCCc1ccccc1F)c1ccc(-c2ccoc2)cn1`, the inhibition in data set [1] was 73.4%. In the data set on HCCLM3, the “HIF-1α accumulation inhibition” value is “Active”. Moreover, the CC50 at 48 h in data set [2] is above 50 µM. For the compound `O=C(NCCc1ccncc1)c1csc(-c2cccnc2)n1`, in data set [1], the inhibition came to 33.9%. In the case of `N#Cc1cccc(-c2ccc(C(=O)NCCc3ccccc3F)nc2)c1`, in data set [1], the inhibition was found to be 44.5%. On the same count and under the same terms, next, `O=C(NCCc1cccnc1)c1ccc(-c2ccccc2)cn1`: 44.5%.

The values above are taken from ChEMBL document CHEMBL4354811, “Discovery of Novel Aryl Carboxamide Derivatives as Hypoxia-Inducible Factor 1α Signaling Inhibitors with Potent Activities of Anticancer Metastasis” (J Med Chem, 2019).
